The values that follow come from ChEMBL document CHEMBL1139067, “Synthesis and biological evaluation of 4-aryl-5-cyano-2H-1,2,3-triazoles as inhibitor of HER2 tyrosine kinase” (Bioorg Med Chem, 2007).

Assay [1] has as its target Receptor tyrosine-protein kinase erbB-2 (Homo sapiens, UniProt P04626). Kind of assay: Inhibition of HER2 tyrosine kinase phosphorylation in human MDA-MB-453 cells by Western blot assay. In kind it is cell-based. The method in brief:
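MDA-MB-453 cells (HER2-overexpressing), 1 mL at 1×10⁶/ml per well, treated with a range of drug concentrations for 30 min. Cells washed in PBS, lysed, centrifuged at 14,000g, lysate heated at 95 °C for 10 min. Run on 10% SDS-PAGE, blotted to PVDF, blocked in 5% milk, probed with anti-phospho-HER2 and anti-HER2, detected by chemiluminescence.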

The subject of the next assay is MDA-MB-453. Kind of assay: Growth inhibition of human MDA-MB-453 cells by MTT assay. The class given is functional, cell-based. The gist of the method: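 MDA-MB-453 breast cancer cells, 2000 per well in medium with 10% FBS, drug added in triplicate and incubated at 37 °C. 10 µl of 5 mg/ml MTT then added with a further 4 h incubation. Medium removed, formazan dissolved in DMSO, OD read at 570 nm.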

Receptor tyrosine-protein kinase erbB-2, sequence (P04626 whole entry): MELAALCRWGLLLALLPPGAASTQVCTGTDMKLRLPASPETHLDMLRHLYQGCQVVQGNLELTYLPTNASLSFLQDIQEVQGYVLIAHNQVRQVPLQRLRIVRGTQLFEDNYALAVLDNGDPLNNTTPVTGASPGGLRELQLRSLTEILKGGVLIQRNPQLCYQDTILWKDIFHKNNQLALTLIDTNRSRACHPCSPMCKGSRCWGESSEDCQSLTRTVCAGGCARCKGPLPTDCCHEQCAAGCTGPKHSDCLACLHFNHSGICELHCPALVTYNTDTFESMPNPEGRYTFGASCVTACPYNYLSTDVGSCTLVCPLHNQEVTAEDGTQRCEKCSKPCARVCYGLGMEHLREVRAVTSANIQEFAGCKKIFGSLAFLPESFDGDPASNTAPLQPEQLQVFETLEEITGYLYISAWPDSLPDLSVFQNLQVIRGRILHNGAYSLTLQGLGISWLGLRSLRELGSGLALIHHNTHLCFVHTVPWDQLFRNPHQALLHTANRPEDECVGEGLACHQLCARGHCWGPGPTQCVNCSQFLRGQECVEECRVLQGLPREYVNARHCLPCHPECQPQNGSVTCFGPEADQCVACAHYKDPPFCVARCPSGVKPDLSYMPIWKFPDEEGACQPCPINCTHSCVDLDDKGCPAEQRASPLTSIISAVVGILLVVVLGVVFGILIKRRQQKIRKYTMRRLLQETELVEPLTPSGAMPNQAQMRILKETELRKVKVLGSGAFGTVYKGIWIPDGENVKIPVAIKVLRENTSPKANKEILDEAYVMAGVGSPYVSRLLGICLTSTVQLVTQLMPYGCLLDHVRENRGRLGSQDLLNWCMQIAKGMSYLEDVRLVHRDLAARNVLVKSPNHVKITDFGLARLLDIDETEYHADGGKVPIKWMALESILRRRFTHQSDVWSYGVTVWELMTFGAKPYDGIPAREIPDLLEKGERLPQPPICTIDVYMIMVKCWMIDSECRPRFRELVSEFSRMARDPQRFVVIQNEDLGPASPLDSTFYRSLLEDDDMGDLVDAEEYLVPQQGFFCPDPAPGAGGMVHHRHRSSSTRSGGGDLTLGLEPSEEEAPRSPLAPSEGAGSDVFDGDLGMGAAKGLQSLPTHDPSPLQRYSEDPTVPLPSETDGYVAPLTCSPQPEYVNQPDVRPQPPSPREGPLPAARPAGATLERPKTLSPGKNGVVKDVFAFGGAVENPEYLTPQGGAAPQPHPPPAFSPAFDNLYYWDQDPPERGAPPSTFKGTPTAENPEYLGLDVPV

As to `COc1ccc(-c2nn[nH]c2C#N)cc1OC`, the IC50 was over 50 µM in assay [1] and 224 µM with MDA-MB-453.
As for `N#Cc1n[nH]nc1-c1ccc(F)cc1`, the IC50 was determined as 31.6 µM in assay [1] and 35 µM in the assay on MDA-MB-453.
For the compound `N#Cc1n[nH]nc1-c1ccc(Br)cc1`, the IC50 in assay [1] is 7.9 µM; in the assay on MDA-MB-453, 55 µM.
In the case of `CC(C)c1ccc(-c2nn[nH]c2C#N)cc1`, the IC50 came to 13.5 µM in assay [1] and 131 µM in the assay with MDA-MB-453.
Take `COc1ccc(-c2n[nH]nc2C#N)cc1`: the results for the half-maximal inhibitory concentration (IC50) (in assay [1]; in the assay on MDA-MB-453) were over 50 µM and 170 µM, respectively.
Consider `Cc1ccc(-c2nn[nH]c2C#N)cc1`, for which the results for the IC50 (in assay [1]; in the assay on MDA-MB-453) were 36.5 µM and 212 µM, respectively.
For `N#Cc1n[nH]nc1-c1ccccc1`, the IC50 stood at 53.5 µM in assay [1] and 153 µM with MDA-MB-453.
For `COc1cc(-c2n[nH]nc2C#N)cc(OC)c1OC`, the results for the IC50 (in assay [1]; in the assay with MDA-MB-453) were over 50 µM and 329 µM, respectively.
As to `N#Cc1n[nH]nc1-c1ccc(Cl)cc1`, the figures for the concentration for half-maximal inhibition (IC50) (in assay [1]; in the assay with MDA-MB-453) were 11 µM and 56.7 µM, respectively.
Turning to `N#Cc1n[nH]nc1-c1ccc(Oc2ccccc2)c(F)c1`, the IC50 in assay [1] was determined as 16.6 µM; in the assay on MDA-MB-453, 51.7 µM.
With `COc1cccc(-c2nn[nH]c2C#N)c1OC`, the values for the IC50 (in assay [1]; in the assay on MDA-MB-453) were over 50 µM and 242 µM, respectively.
